{"data": "Measured values gathered from unrelated publications", "target": "STE20/SPS1-related proline-alanine-rich protein kinase (STK39, Homo sapiens, UniProt Q9UEW8)", "note": "Compare with care: the assays were run in different laboratories."}
{"Compound": "COc1cc(Nc2ncc(F)c(Nc3ccc4c(n3)NC(=O)C(C)(C)O4)n2)cc(OC)c1OC", "observed": "binding", "concentration": "10 µM", "quantity": "inhibition", "result": "65%"}
{"Compound": "Cn1cncc1[C@](O)(COc1ccc(C#N)cc1-c1ccc(OC(F)(F)F)cc1)c1ccc(C#N)cc1", "observed": "cell-free assay", "technique": "competition with immobilised ligand", "concentration": "1 µM", "quantity": "remaining binding", "result": "50%"}
{"Compound": "O=c1[nH]c2ccccc2n1C1CCN(Cc2ccc(-c3[nH]c4cc5ncnc5cc4nc3-c3ccccc3)cc2)CC1", "observed": "cell-free assay", "concentration": "0.5 µM", "quantity": "remaining signal", "result": "98.2%"}
{"Compound": "COc1ncccc1-c1cnn2ccc(N3CCN(C(=O)OC(C)C)CC3)nc12", "observed": "binding", "technique": "competition with immobilised ligand", "concentration": "1 µM", "quantity": "remaining binding", "result": "88%"}
{"Compound": "CC(C)(C)c1cc(C=C(C#N)C#N)cc(Br)c1O", "observed": "enzyme activity", "action": "inhibitor", "concentration": "0.5 µM", "quantity": "remaining activity", "result": "87.6%"}
{"Compound": "N#CC1(c2ccccn2)CCN(Cc2cc(C(=O)O)c(=O)n3ccccc23)CC1", "observed": "cell-free assay", "technique": "competition with immobilised ligand", "concentration": "1 µM", "quantity": "remaining binding", "result": "56%"}
{"Compound": "Cc1nn(C)cc1-c1nc2c(N3CCN(Cc4ccc(Cl)cc4)CC3)c(Cl)cnc2[nH]1", "observed": "binding", "technique": "competition with immobilised ligand", "concentration": "1 µM", "quantity": "remaining binding", "result": "100%"}
{"Compound": "Nc1ncc(-c2nc(N3CCOCC3)nc(N3CCOCC3)n2)c(C(F)F)n1", "observed": "binding", "technique": "competition with immobilised ligand", "concentration": "10 µM", "quantity": "remaining binding", "result": "70%"}
